Data: ChEMBL document CHEMBL4350961, “Discovery of Pyrrolo[3,2- d]pyrimidin-4-one Derivatives as a New Class of Potent and Cell-Active Inhibitors of P300/CBP-Associated Factor Bromodomain” (J Med Chem, 2019)
Calls of active or inactive are those of the source. No cut-off for these calls is given here.

What was measured:
[1] = molecular target: Histone acetyltransferase KAT2B (Homo sapiens, UniProt Q92831); assay: Inhibition of biotinylated peptide binding to human GST-tagged PCAF bromodomain expressed in Escherichia coli Rosetta (DE3) measured after 15 hrs by HTRF assay
[2] = molecular target: ATPase family AAA domain-containing protein 2 (Homo sapiens) (UniProt Q6PL18); assay: Binding affinity to human N-terminal His-tagged ATAD2 assessed as change in melting temperature at 10 uM by SYPRO orange dye-based fluorescence assay
Method in brief: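 Thermal shift with His-tagged human bromodomain at 2 μM final in 10 mM HEPES pH 7.5, 500 mM NaCl. Compound at 10 μM final with 0.1% DMSO; SYPRO Orange at 1:1000. Equilibrated 3 min at 25 °C, then heated from 25 to 95 °C at 1 °C/min. Melting temperature shift taken from fluorescence; at least duplicate.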

[3] = molecular target: Bromodomain-containing protein 4 (Homo sapiens) (UniProt O60885); assay: Binding affinity to human partial length BRD4 bromodomain 2 long isoform (K333 to E460 residues) expressed in bacterial expression system at 1 uM by BROMOscan assay
Method in brief: (§1)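 BROMOscan bromodomain cross-screen run by an outside service, compound at 1 µM against 32 recombinant bromodomains. Binding given as percent of control.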

[4] = molecular target: Bromodomain testis-specific protein (Homo sapiens) (UniProt Q58F21); assay: Binding affinity to human partial length BRDT bromodomain 2 (K250 to E382 residues) expressed in bacterial expression system at 1 uM by BROMOscan assay; method in brief: as §1
[5] = molecular target: Protein polybromo-1 (Homo sapiens) (UniProt Q86U86); assay: Binding affinity to human partial length PBRM1 bromodomain 5 (S645 to D766 residues) expressed in bacterial expression system at 1 uM by BROMOscan assay; method in brief: as §1
[6] = molecular target: 5'-AMP-activated protein kinase catalytic subunit alpha-2 (Homo sapiens) (UniProt P54646); assay: Inhibition of recombinant full-length human AMPKalpha2 at 10 uM using AMARAASAAALARRR as substrate measured after 40 mins in presence of [gamma33P]ATP by scintillation counting method
[7] = molecular target: Activated CDC42 kinase 1 (Homo sapiens) (UniProt Q07912); assay: Inhibition of recombinant human ACK1 (1 to 389 residues) at 10 uM using EFPIYDFLPAKKK as substrate measured after 40 mins in presence of [gamma33P]ATP by scintillation counting method
[8] = molecular target: Serine/threonine-protein kinase BRSK1 (Homo sapiens) (UniProt Q8TDC3); assay: Inhibition of recombinant human BrSK1 (2 to end residues) at 10 uM using KKKVSRSGLYRSPSMPENLNRPR as substrate measured after 120 mins in presence of [gamma33P]ATP by scintillation counting method
[9] = molecular target: Casein kinase 2 (Homo sapiens) (UniProt P67870+P68400+P19784+Q8NEV1); assay: Inhibition of human CK2 at 10 uM; type: protein assay
Method in brief: (§2)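 Kinase panel of 422 kinases screened by Eurofins KinaseProfiler at a single test-compound concentration of 10 µM.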

[10] = molecular target: Mast/stem cell growth factor receptor Kit (Homo sapiens) (UniProt P10721); assay: Inhibition of recombinant human c-Kit (544 to end residues) at 10 uM using poly(Glu, Tyr) 4:1 as substrate measured after 40 mins in presence of [gamma33P]ATP by scintillation counting method
[11] = molecular target: Homeodomain-interacting protein kinase 3 (Homo sapiens) (UniProt Q9H422); assay: Inhibition of recombinant human HIPK3 (161 to 562 residues) at 10 uM using myelin basic protein as substrate measured after 40 mins in presence of [gamma33P]ATP by scintillation counting method
[12] = molecular target: Mitogen-activated protein kinase 1 (Homo sapiens) (UniProt P28482); assay: Inhibition of human MAPK2 at 10 uM; method in brief: as §2
[13] = test system: Hepatocyte growth factor receptor (Homo sapiens), P08581 [Y1230D]; assay: Inhibition of recombinant human MET A1209G/V1290L/Y1248D mutant (974 to end residues) at 10 uM using KKKGQEEEYVFIE as substrate measured after 40 mins in presence of [gamma33P]ATP by scintillation counting method
[14] = molecular target: MAPK/MAK/MRK overlapping kinase (Homo sapiens) (UniProt Q9UQ07); assay: Inhibition of recombinant human MOK (1 to 343 residues) at 10 uM using RSRSRSRSRSRSRSR as substrate measured after 40 mins in presence of [gamma33P]ATP by scintillation counting method
[15] = molecular target: Serine/threonine-protein kinase PAK 6 (Homo sapiens) (UniProt Q9NQU5); assay: Inhibition of recombinant human PAK6 (382 to end residues) at 10 uM using RRRLSFAEPG as substrate measured after 40 mins in presence of [gamma33P]ATP by scintillation counting method
[16] = molecular target: cGMP-dependent protein kinase 1 (Homo sapiens) (UniProt Q13976); assay: Inhibition of recombinant full-length human PKG1beta at 10 uM using RRRLSFAEPG as substrate measured after 40 mins in presence of [gamma33P]ATP by scintillation counting method
[17] = molecular target: Ribosomal protein S6 kinase alpha-2 (Homo sapiens) (UniProt Q15349); assay: Inhibition of recombinant full-length human Rsk3 at 10 uM using KKKNRTLSVA as substrate measured after 40 mins in presence of [gamma33P]ATP by scintillation counting method
[18] = molecular target: Serine/threonine-protein kinase SBK1 (Homo sapiens) (UniProt Q52WX2); assay: Inhibition of recombinant full-length human SBK1 at 10 uM using KKLRRTLSVA as substrate measured after 120 mins in presence of [gamma33P]ATP by scintillation counting method
[19] = molecular target: Serine/threonine-protein kinase SIK2 (Homo sapiens) (UniProt Q9H0K1); assay: Inhibition of human SIK2 (1 to 276 residues) using KKKVSRSGLYRSPSMPENLNRPR as substrate measured after 40 mins in presence of [gamma33P]ATP by scintillation counting method; method in brief: as §2
[20] = molecular target: TGF-beta receptor type-2 (Homo sapiens) (UniProt P37173); assay: Inhibition of human TGFBR2 (188 to end residues) using myelin basic protein as substrate measured after 120 mins in presence of [gamma33P]ATP by scintillation counting method
[21] = molecular target: Mitogen-activated protein kinase kinase kinase 20 (Homo sapiens) (UniProt Q9NYL2); assay: Inhibition of recombinant full-length human ZAK at 10 uM using MBP as substrate measured after 40 mins in presence of [gamma33P]ATP by scintillation counting method
[22] = molecular target: DNA-dependent protein kinase catalytic subunit (Homo sapiens) (UniProt P78527); assay: Inhibition of recombinant full-length human DNA-PK at 10 uM using GST-cMyc-p53 as substrate measured after 40 mins by fluorescence assay
[23] = molecular target: PI3K p110 beta/p85 alpha (Homo sapiens) (UniProt P27986+P42338); assay: Inhibition of recombinant full-length human PI3K p110beta/p85alpha at 10 uM using phosphatidylinositol-4, 5-bisphosphate as substrate measured after 40 mins by fluorescence assay; type: protein-complex assay

Chain of Mitogen-activated protein kinase 1 (Homo sapiens) (P28482 whole entry): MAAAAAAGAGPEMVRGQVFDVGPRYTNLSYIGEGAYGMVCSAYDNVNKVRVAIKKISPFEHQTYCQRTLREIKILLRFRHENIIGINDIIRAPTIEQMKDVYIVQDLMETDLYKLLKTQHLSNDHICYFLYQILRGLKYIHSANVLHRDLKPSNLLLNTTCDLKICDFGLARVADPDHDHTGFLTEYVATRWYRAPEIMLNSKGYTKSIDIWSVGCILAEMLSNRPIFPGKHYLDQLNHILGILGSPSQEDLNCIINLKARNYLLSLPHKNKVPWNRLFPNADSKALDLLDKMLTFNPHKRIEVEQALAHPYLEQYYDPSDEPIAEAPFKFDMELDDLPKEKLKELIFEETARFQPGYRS
Chain of Serine/threonine-protein kinase SBK1 (Homo sapiens) (Q52WX2 whole entry, the tested form may be a part): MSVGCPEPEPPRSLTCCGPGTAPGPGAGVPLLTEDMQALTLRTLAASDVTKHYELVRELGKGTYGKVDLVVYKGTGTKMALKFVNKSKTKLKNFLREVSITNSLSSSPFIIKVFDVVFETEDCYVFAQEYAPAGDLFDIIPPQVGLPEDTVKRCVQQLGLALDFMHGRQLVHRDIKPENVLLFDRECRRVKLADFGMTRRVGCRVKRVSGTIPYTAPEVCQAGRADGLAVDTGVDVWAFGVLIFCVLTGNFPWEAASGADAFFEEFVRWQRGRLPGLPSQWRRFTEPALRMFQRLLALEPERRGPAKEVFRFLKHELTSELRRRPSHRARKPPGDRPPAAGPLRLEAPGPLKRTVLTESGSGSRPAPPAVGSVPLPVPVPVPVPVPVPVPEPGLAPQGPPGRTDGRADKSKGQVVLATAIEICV
Chain of Histone acetyltransferase KAT2B (Q92831 whole entry, the tested form may be a part): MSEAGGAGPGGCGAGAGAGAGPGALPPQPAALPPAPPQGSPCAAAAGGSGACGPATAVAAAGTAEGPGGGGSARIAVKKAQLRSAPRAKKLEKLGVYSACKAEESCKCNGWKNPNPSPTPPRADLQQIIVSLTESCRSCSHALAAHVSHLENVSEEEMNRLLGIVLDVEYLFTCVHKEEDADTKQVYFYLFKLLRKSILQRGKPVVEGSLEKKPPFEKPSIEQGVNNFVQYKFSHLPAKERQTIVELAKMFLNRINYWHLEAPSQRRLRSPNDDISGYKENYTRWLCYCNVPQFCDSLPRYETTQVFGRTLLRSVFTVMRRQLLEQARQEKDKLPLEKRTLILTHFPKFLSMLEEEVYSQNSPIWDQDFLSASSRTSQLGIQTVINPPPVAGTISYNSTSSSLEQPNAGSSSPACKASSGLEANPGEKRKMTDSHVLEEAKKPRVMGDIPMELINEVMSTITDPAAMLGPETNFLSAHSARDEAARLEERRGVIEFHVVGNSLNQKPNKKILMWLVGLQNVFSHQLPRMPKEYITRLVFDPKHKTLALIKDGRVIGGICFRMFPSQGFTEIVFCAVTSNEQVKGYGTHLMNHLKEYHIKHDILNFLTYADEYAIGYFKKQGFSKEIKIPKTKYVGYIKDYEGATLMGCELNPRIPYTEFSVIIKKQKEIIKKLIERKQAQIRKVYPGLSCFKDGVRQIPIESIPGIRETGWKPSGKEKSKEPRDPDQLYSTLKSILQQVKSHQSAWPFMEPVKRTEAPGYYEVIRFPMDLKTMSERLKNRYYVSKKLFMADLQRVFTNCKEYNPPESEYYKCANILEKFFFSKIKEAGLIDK
Chain of ATPase family AAA domain-containing protein 2 (Homo sapiens) (Q6PL18 whole entry, the tested form may be a part): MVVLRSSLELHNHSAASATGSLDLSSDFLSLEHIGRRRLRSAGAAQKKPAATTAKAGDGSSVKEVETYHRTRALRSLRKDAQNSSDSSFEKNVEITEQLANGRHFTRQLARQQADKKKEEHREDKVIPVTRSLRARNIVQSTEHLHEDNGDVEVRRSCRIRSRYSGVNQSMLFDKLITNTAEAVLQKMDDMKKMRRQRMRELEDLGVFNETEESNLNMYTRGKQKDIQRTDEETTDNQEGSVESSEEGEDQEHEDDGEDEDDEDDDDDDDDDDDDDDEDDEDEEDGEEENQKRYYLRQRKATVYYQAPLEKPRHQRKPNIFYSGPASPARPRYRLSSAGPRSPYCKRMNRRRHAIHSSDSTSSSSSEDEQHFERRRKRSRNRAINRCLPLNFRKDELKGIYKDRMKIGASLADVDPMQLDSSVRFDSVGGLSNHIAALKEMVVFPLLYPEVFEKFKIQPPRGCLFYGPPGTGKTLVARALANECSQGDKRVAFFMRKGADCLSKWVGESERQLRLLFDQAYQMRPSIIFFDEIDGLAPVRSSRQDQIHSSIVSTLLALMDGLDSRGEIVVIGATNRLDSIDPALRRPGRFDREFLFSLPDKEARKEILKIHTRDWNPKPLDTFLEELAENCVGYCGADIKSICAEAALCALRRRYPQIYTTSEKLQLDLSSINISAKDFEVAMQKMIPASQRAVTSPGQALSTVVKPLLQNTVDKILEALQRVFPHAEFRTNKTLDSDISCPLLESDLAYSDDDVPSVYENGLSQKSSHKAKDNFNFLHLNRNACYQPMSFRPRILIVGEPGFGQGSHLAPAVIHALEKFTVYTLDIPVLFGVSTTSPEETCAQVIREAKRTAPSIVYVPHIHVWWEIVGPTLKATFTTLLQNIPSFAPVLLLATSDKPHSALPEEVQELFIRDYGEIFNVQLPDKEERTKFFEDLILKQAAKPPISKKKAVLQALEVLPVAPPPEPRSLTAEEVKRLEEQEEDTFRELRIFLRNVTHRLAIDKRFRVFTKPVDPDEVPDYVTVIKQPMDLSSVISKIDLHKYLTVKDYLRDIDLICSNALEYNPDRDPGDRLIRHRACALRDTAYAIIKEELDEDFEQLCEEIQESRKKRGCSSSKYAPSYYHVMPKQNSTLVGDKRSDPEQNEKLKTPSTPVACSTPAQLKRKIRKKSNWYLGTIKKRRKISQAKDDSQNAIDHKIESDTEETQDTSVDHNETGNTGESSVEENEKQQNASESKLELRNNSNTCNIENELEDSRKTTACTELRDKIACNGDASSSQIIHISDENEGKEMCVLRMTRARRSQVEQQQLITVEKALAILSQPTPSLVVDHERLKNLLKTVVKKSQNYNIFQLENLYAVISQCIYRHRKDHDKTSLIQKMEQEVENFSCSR
Chain of TGF-beta receptor type-2 (Homo sapiens) (P37173 whole entry): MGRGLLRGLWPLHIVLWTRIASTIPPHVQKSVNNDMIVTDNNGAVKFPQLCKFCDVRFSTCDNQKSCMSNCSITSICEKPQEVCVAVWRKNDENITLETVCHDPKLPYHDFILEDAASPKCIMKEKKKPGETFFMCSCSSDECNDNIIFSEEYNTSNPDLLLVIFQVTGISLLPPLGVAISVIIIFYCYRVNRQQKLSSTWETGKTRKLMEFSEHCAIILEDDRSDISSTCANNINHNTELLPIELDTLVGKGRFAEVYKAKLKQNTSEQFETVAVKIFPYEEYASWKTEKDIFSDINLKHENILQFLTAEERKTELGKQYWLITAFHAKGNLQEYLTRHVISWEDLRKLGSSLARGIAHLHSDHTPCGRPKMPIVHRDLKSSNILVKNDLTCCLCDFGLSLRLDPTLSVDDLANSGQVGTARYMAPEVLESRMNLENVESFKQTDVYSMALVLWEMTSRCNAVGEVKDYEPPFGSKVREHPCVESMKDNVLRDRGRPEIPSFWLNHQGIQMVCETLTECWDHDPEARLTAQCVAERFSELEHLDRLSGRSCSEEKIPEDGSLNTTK
Chain of Homeodomain-interacting protein kinase 3 (Homo sapiens) (Q9H422 whole entry, looked up, the tested form may be a part): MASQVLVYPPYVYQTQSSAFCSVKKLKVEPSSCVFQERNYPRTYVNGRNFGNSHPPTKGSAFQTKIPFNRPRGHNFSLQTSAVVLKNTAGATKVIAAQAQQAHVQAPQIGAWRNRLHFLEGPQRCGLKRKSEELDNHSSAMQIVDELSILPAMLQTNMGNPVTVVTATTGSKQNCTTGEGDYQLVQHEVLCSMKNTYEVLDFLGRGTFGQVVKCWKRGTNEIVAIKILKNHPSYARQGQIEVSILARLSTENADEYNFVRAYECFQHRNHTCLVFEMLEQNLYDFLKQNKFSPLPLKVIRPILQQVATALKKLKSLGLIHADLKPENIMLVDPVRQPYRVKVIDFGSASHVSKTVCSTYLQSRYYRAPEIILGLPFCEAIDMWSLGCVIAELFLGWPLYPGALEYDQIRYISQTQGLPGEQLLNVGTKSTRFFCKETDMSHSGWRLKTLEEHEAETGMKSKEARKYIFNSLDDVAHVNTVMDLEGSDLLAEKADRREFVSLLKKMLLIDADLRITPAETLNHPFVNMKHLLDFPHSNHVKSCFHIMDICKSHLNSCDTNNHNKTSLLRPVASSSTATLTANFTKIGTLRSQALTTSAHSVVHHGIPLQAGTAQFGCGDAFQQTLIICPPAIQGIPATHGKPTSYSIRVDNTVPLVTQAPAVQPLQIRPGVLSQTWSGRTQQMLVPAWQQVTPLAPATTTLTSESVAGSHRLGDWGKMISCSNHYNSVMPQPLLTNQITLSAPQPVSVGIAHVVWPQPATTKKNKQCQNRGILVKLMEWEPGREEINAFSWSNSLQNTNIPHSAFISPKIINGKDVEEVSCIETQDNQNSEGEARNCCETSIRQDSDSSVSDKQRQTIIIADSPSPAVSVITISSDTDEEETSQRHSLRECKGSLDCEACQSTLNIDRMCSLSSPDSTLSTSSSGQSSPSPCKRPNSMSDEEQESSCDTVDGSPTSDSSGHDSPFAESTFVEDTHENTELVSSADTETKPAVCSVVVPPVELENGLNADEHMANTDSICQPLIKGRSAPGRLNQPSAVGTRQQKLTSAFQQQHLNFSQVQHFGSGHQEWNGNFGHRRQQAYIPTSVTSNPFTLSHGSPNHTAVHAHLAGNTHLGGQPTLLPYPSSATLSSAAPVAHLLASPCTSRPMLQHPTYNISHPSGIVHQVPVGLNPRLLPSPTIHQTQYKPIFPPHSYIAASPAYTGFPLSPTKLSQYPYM

For `CN1C[C@H](Nc2nc3cc[nH]c3c(=O)n2C)C[C@H](c2ccc3c(c2)OCCO3)C1`, the IC50 [1] was 7 nM, the ΔTm [2] was 0.3 °C and the Activity [3] was “inactive”. The Activity [4] was “inactive”, the Activity [5] was “inactive” and the inhibition [6] was “inactive”. For the same compound, the inhibition [7] was “inactive”, the inhibition [8] was “inactive” and the inhibition [9] was “inactive”. The inhibition [10] was “inactive”, the inhibition [11] was “inactive” and the inhibition [12] was “inactive”. The inhibition [13] was “inactive”, the inhibition [14] was “inactive” and the inhibition [15] was “inactive”. For the same compound, the inhibition [16] was “inactive”, the inhibition [17] was “inactive” and the inhibition [18] was “inactive”. For the same compound, the inhibition [19] was “inactive”, the inhibition [20] was “inactive” and the inhibition [21] was “inactive”. For the same compound, the inhibition [22] was “inactive” and the inhibition [23] was “inactive”.
